Compounds with a hit are over-represented: about 0.55% of the library has one in this group of screens.
TRPML3 ag: human mucolipin-3 channel agonism; Q8TDD5; HEK293 TRPML3-YFP, Fluo-8 calcium fluorescence; 100% = the carbachol control signal; activation, % at 3 µM; 220,000 compounds, 0.29% hits;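 active = activation above its plate's cutoff, the mean activation of the plate's test wells plus 3 SD, cut at about 12% in these data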;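 note: 0% = DMSO only wells and 100% = carbachol wells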
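system = HEK293 cells stably carrying human TRPML3-YFP | doses = one concentration, 3 µM nominal, 0.3% DMSO | timing = dye loading 1 h 37 °C then 30 min ambient, 125 s read | detection = Fluo-8 calcium dye fluorescence, ex 470-495, em 515-575 nm | benchmarks = high control carbachol 87 µM, low control DMSO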
V1aR counter: counter-screen for oxytocin receptor agonists: human V1a receptor agonists; P37288; activation, % at 3 µM; CHO-V1R cells, Fluo-8 calcium fluorescence, agonist mode; 0% DMSO, 100% 3 nM vasopressin; AID 2797; 320,000 compounds, 0.25% hits;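 active = activation above the mean activation of all tested compounds plus 3 SD, per screening run, cut at about 20% in these data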;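 note: signal is peak over basal fluorescence ratio across a 100 second FLIPR read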
Target sequence (P37288 whole entry, looked up): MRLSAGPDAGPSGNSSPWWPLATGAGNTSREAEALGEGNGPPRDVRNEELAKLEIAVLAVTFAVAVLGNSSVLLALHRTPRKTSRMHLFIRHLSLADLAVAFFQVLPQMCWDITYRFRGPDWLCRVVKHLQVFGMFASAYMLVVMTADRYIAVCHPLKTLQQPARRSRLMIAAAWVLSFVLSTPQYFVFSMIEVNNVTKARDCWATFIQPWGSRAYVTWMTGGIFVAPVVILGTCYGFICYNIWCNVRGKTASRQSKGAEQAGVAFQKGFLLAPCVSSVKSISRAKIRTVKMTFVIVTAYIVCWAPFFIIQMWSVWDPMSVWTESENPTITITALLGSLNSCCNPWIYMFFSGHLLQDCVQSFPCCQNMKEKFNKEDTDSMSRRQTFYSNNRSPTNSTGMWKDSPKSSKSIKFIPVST
OXTR ag: activates the human oxytocin receptor; P30559; 320,000 compounds, 0.32% hits; CHO-OTR cells, Fluo-8 calcium fluorescence; normalized: DMSO 0%, oxytocin 100%; activation, % at 3 µM;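 active = activation above the mean of all tested compounds plus 3 SD, cutoff set per screening run, cut at about 20% in these data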;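 note: peak over basal fluorescence ratio from a 100 s FLIPR kinetic read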
OXTR potentiate: potentiates the human oxytocin receptor response; P30559; CHO-OTR cells, Fluo-8 calcium fluorescence, potentiator mode; 0% = oxytocin EC15, 100% = EC100; activation, % at 3 µM; 320,000 compounds, 0.061% hits; AID 2445;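 active = activation above that plate's cutoff, the mean activation of tested compounds plus 3 SD, cut at about 6.6% in these data, passing the limit was not always enough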;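 note: 100% uses oxytocin at 75 nM as the full agonist control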
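Material: CHO-OTR cells, human receptor; compound dosing: single dose, 3.0 µM nominal final compound concentration; schedule: 6 min compound pre-incubation at room temperature, 100 s kinetic read; measured by: kinetic Fluo-8 calcium fluorescence; read-out basis: % activation vs EC15 and EC100 oxytocin; controls: EC15 oxytocin alone as 0%, 75 nM oxytocin as 100%; replicates: singlicate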
zfTRPN1 agonist: agonists of zebrafish TRPN1 channel. activation, % at 3 µM. HEK293 zebrafish TRPN1-YFP, Fluo-8 calcium fluorescence; 100% = response to 87 µM carbachol. AID 1424. 220,000 compounds, 0.18% hits;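 active = activation above its plate's cutoff, the mean activation of test wells on that plate plus 3 SD, cut at about 19% in these data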;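 note: 0% = DMSO alone and 100% = 87 µM carbachol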
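Material – zebrafish TRPN1-YFP in HEK293 cells · Doses – 3 µM single point · Schedule – dye 1 h 37 °C plus 30 min RT · Signal – Fluo-8 calcium fluorescence, excitation 470-495 nm, emission 515-575 nm · Read-out – % activation versus carbachol response · Control set – carbachol high, DMSO low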
OXTR ag confirm: human OXTR agonism, confirmation; shares compounds with OXTR ag; activation, % at 3 µM; CHO-OTR cells, Fluo-8 calcium fluorescence, agonist; 390 compounds, 20% hits;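 active = mean activation above about 20% derived from the earlier single-dose screen, limit read from the data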;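 note: peak over minimum fluorescence ratio per well during a 100 second FLIPR read; 0% = DMSO alone and 100% = oxytocin high control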
V1aR counter 3x: activates V1a receptor in oxytocin agonist counter-screen; shares compounds with OXTR ag; CHO-V1R cells, Fluo-8 calcium fluorescence; activation, % at 3 µM; 390 compounds, 10% hits; AID 434991;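 active = mean activation over triplicate exceeds the hit threshold set in the earlier primary screen, cut at about 20% in these data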;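 note: peak over basal fluorescence ratio within a 100 second read; 0% = DMSO alone and 100% = 3 nM vasopressin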
OXTR pot confirm: confirmation of human oxytocin receptor potentiators; CHO-OTR cells, Fluo-8 calcium fluorescence, potentiation; scaled from low-dose to maximal oxytocin; shares compounds with OXTR potentiate; 180 tested, under 10 active; activation, % at 3 µM;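 active = mean percent activation over triplicates above a cutoff set from solvent-only control plates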;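 note: compounds tested in the presence of an EC15 dose of oxytocin; 0% = EC15 oxytocin with DMSO and 100% = EC100 oxytocin with DMSO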
Starred values were filed as active, the others as inactive; x = no result given.

SMILES	TRPML3 ag	V1aR counter	OXTR ag	OXTR potentiate	zfTRPN1 agonist	OXTR ag confirm	V1aR counter 3x	others
Cc1cc(C)n(-c2cc(C(C)(C)C)nc3c(-c4ccc(Cl)cc4)cnn23)n1	-0.3	3.6	0.4	12.6*	1.2	x	x	OXTR pot confirm=7.8*
CCOC(=O)c1cc(C)sc1NC(=O)CN1CCN(C(=O)c2ccco2)CC1	x	16.0	23.0*	-9.4	x	0.9	0.0
COc1ccc(Nc2nc(-c3ccccc3)nc3ccccc23)c(OC)c1	-0.2	5.8	29.7*	-27.2	0.7	-0.4	0.0
N#Cc1cn(-c2ccccc2)nc1-c1ccco1	0.1	-2.2	-2.2	13.3*	-1.5	x	x	OXTR pot confirm=-3.1
COc1ccc(/C=C(/NC(=O)c2ccccc2)C(=O)N2CCCCC2)cc1OC	x	2.0	6.5	-5.7	x	x	x
Oc1c(Cl)cc(Cl)cc1CNn1cnnc1	0.3	0.0	-0.3	-13.3	0.1	x	x
COc1ccc(NC(=O)CSc2n[nH]c(=O)n2C2CC2)cc1OC	x	0.2	0.6	0.4	x	x	x
O=C(NCc1ccc(OC(F)(F)F)cc1)c1cccc2c1C(=O)c1ccc(N3CCC(Cc4ccccc4)CC3)cc1S2(=O)=O	x	6.2	22.8*	-2.2	x	22.2*	26.5*
COc1ccc(OC)c(NC(=O)Cc2nn(C)c(=O)c3ccccc23)c1	2.6	7.2	20.1*	-19.9	4.6	6.7	8.8
CS(=O)(=O)N1CCN(C(=O)c2ccc(Cl)s2)CC1	0.8	0.0	-0.3	-0.8	0.9	x	x
O=C(c1ccc(S(=O)(=O)Nc2ccc(F)cc2)cc1)N1CCN(c2ccccn2)CC1	5.7	12.7	20.7*	-15.9	10.1	14.3	11.9
COc1ccccc1NS(=O)(=O)c1cc(C(=O)NCc2ccncc2)ccc1C	x	0.2	0.2	-15.7	x	x	x
Cc1ccc(Oc2ccc(NC(=O)Cn3ccsc3=N)cc2)cc1	1.4	9.2	23.0*	-29.3	1.1	12.4	2.7
Cc1ccc(N(C(=O)CNC(=O)c2ccco2)C(C(=O)NC2CCCCC2)c2ccncc2)c(C)c1 (configuration not stated)	x	-0.1	0.9	-4.1	x	x	x
CSc1cccc(NS(=O)(=O)c2ccc3c(c2)CCN3C(C)=O)c1	x	17.0	20.3*	-22.9	x	11.3	9.9
CC1CN(c2ccccc2)c2nc3c(c(=O)[nH]c(=O)n3C)n2C1 (configuration not stated)	x	-0.5	-2.1	1.7	x	x	x
Cc1ccc(C)c(N2CCN(C(=O)c3cccn4c(=O)c5sccc5nc34)CC2)c1	0.7	8.9	31.0*	-13.1	-0.1	9.8	5.3
COc1ccc(C(CCN2CCCC(C)C2)c2c(OC)cc(OC)c3c(-c4ccccc4)cc(=O)oc23)cc1 (configuration not stated)	x	15.7	22.3*	-11.7	x	2.3	3.1
Cc1[nH]c2ccccc2c1C(=O)CN1C(=O)NC(C)(c2ccc(Cl)cc2Cl)C1=O (configuration not stated)	1.6	19.8	32.0*	-13.9	6.6	28.3*	18.0
C#CCn1c(=NC(=O)CSCC(=O)N2CCOCC2)sc2ccccc21	0.8	1.3	0.6	1.5	1.0	x	x
CCCC[C@@H]1CCCO[C@@](C(=O)NCc2ccc(C)o2)(C(F)(F)F)C1	x	-1.5	-1.3	-6.4	x	x	x
OCCN1CCN(C2CCC(c3ccc(F)cc3)c3ccc(F)cc32)CC1 (configuration not stated)	x	17.3	31.4*	-14.2	x	2.8	1.4
CC(C)CN(C(=O)COC(=O)c1ccc2c(c1)OCO2)c1c(N)n(Cc2ccccc2)c(=O)[nH]c1=O	x	0.5	-0.4	-11.7	x	x	x
CCOC(=O)c1csc(NC(=O)CSc2nnnn2-c2ccc3c(c2)OCCO3)n1	2.6	16.4	22.8*	-9.4	6.0	8.5	7.0
CCOC(=O)C1CCCN(C(=O)COc2ccc(N(C)S(=O)(=O)c3ccc(F)cc3)cc2)C1 (configuration not stated)	2.6	2.7	2.0	-2.0	0.6	x	x
SMILES	TRPML3 ag	V1aR counter	OXTR ag	OXTR potentiate	zfTRPN1 agonist	OXTR ag confirm	V1aR counter 3x	others
Cc1cc(C(=O)Nc2c(C)nn(Cc3c(Cl)cccc3Cl)c2C)no1	1.0	1.0	0.1	1.3	0.1	x	x
CCC(=O)Nc1cc2c3c(c1)CCC(=O)N3CCC2	x	0.0	-0.2	-7.2	x	x	x
COc1ccc(C2SCCN2C(=S)Nc2ccc(F)cc2)cc1 (configuration not stated)	1.1	2.0	3.4	-7.9	3.0	x	x
Cc1ccc2[nH]c3c(=O)n(CC(=O)N4CCN(C)CC4)ncc3c2c1	x	0.3	-0.3	-5.2	x	x	x
COc1ccccc1Oc1ccc2c(c1)C(=O)N(c1ccc(O)cc1)C2=O	0.7	7.3	25.6*	-17.8	0.7	0.7	3.9
Cn1cc(-c2ccccc2C(N)=O)c(=O)c2cc(Cl)ccc21	0.2	0.5	0.9	2.0	0.2	x	x
Cc1cccn2cc(CNC(=O)c3ccc(Br)o3)nc12	-0.3	0.4	-0.7	12.3*	-0.4	x	x	OXTR pot confirm=-3.4
O=C(CCc1nnc(CCCc2ccccc2)o1)NCC(F)(F)F	0.6	1.1	-0.3	-8.2	1.3	x	x
COc1ccc(CN2CCN(CC(O)Cn3c4ccccc4c4ccccc43)CC2)cc1 (configuration not stated)	2.4	12.4	24.2*	-17.5	0.6	8.1	3.7
O=C(NC(NC(=O)c1ccccc1)c1ccccc1)c1ccccc1	-0.7	-0.9	0.3	3.0	-0.9	x	x
COc1cccc(NS(=O)(=O)c2ccc3c(c2)CCN3C(C)=O)c1	x	13.8	19.9*	-21.7	x	9.2	9.0
Cc1ccc(S(=O)(=O)C2(C(=O)NC3CCCCC3C)CC2)cc1 (configuration not stated)	-0.4	-1.5	-1.3	17.3*	-2.5	x	x	OXTR pot confirm=-8.3
Cc1ccc(C(=O)NNC(=O)c2cccc(C)c2)cc1	0.9	1.3	-0.1	-1.6	1.5	x	x
O=C(c1ccc(NS(=O)(=O)c2ccc(F)cc2)cc1)N1CCCCC1	x	1.8	0.9	-13.2	x	x	x
CC(C)(C)c1ccc(NC(=O)C2=CC=CN3CCS(=O)(=O)N=C23)cc1	x	2.1	4.1	-8.8	x	x	x
COc1ccccc1NC(=O)CCCN1C(=O)C(c2ccccc2)Oc2cccnc21 (configuration not stated)	x	13.5	0.8	-4.8	x	x	x
CC(C)C(=O)Nc1c2c(nn1-c1ccc(F)cc1)CS(=O)(=O)C2	x	0.5	-0.3	-2.1	x	x	x
O=C(CNC(=O)c1ccccn1)N=Nc1c(O)[nH]c2ccccc12	x	0.7	1.0	-2.5	x	x	x
Cc1ccc(-n2ncc3c(N4CCC(C(N)=O)CC4)ncnc32)c(C)c1	0.0	-0.8	0.3	13.5*	-0.7	x	x	OXTR pot confirm=-1.6

Source: PubChem (The Scripps Research Institute Molecular Screening Center)
